According to ChEMBL document CHEMBL1821687, “Discovery, synthesis, and biological evaluation of novel SMN protein modulators” (J Med Chem, 2011):

What was measured:
[1] = test system: Plasma; assay: Tmax in plasma of Swiss albino mouse at 30 mg/kg, po; type: ADME, organism-based; design: dose 30 mg/kg, route oral; conditions: in vivo
Outline: (§1)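 Male Swiss Albino mice received a single 30 mg/kg oral gavage dose. Compound levels were measured in plasma and brain over time, and PK parameters were derived from the concentration–time data.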

[2] = test system: Plasma; assay: Free plasma concentration in Swiss albino mouse at 30 mg/kg, po after 0.25 hr; type: ADME, organism-based; design: dose 30 mg/kg, route oral; conditions: in vivo
[3] = Plasma concentration in Swiss albino mouse at 30 mg/kg, po after 0.25 hrs; type: ADME, organism-based; design: dose 30 mg/kg, route oral; outline: as §1
[4] = test system: Caco-2; assay: Apparent permeability from basolateral side to apical side of human Caco2 cells at 10 uM; type: ADME, cell-based; conditions: caco-2, 10 µM
[5] = Ratio of AUC in brain to AUC in plasma in Swiss albino mouse at 30 mg/kg, po; type: ADME, organism-based; design: dose 30 mg/kg, route oral; conditions: brain and plasma
Outline: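 Single oral gavage dose of 30 mg/kg given to male Swiss Albino mice; compound concentrations measured in both plasma and brain, from which brain and plasma exposure parameters were derived; animals observed for behavioural disturbance throughout the study.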

[6] = test system: Plasma; assay: Half-life in plasma of Swiss albino mouse at 30 mg/kg, po; type: ADME, organism-based; design: dose 30 mg/kg, route oral; conditions: in vivo; outline: as §1
[7] = Plasma concentration in Swiss albino mouse at 30 mg/kg, po after 12 hrs; type: ADME, organism-based; design: dose 30 mg/kg, route oral; outline: as §1
[8] = test system: Plasma; assay: Free plasma concentration in Swiss albino mouse at 30 mg/kg, po after 12 hrs; type: ADME, organism-based; design: dose 30 mg/kg, route oral; conditions: in vivo
[9] = Plasma concentration in Swiss albino mouse at 30 mg/kg, po after 0.5 hrs; type: ADME, organism-based; design: dose 30 mg/kg, route oral; outline: as §1
[10] = test system: Brain; assay: Drug level in Swiss albino mouse brain at 30 mg/kg, po after 2 hrs; type: ADME, organism-based; design: dose 30 mg/kg, route oral; conditions: in vivo; outline: as §1
[11] = test system: Brain; assay: Cmax in brain of Swiss albino mouse at 30 mg/kg, po; type: ADME, organism-based; design: dose 30 mg/kg, route oral; conditions: in vivo; outline: as §1
[12] = target: Survival motor neuron protein (Homo sapiens) (UniProt Q16637); assay: Activation of SMN expressed in HEK293 cells assessed as concentration required to reach 50% of maximum luciferase signal by SMN2-promotor driven luciferase reporter gene assay; type: cell-based
Survival motor neuron protein (Homo sapiens), sequence (Q16637 whole entry): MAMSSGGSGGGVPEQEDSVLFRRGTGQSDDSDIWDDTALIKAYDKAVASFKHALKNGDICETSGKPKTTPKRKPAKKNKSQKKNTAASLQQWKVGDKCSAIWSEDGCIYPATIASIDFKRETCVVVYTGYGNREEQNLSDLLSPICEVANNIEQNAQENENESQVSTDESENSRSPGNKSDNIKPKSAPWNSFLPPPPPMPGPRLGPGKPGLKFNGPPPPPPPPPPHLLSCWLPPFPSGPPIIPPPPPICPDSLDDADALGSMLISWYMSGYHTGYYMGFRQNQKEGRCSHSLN
Outline: (§2)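 HEK-293 cells stably carrying the SMN2 reporter construct, kept in DMEM with 10% FCS, glutamax, pyruvate, pen/strep and 200 µg/mL hygromycin, and assayed without hygromycin. 2,000 cells/well were plated and adhered overnight at 37 °C, 5% CO2. Compounds were added as a 7-point titration, 50 µM to 25 nM final, in 0.46% DMSO, for 30–36 h. OneGlo luminescence was normalized to 4.5 mM sodium butyrate (100%) and DMSO (0%).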

[13] = test system: Brain; assay: Drug level in Swiss albino mouse brain at 30 mg/kg, po after 1 hr; type: ADME, organism-based; design: dose 30 mg/kg, route oral; conditions: in vivo; outline: as §1
[14] = target: Survival motor neuron protein (Homo sapiens) (UniProt Q16637); assay: Activation of SMN expressed in HEK293 cells assessed as rate of induction by SMN2-promotor driven luciferase reporter gene assay relative to basal level; type: cell-based; design: concentration or dose not given beside the values; outline: as §2
[15] = test system: Plasma; assay: Free plasma concentration in Swiss albino mouse at 30 mg/kg, po after 2 hrs; type: ADME, organism-based; design: dose 30 mg/kg, route oral; conditions: in vivo
[16] = test system: Plasma; assay: Free plasma concentration in Swiss albino mouse at 30 mg/kg, po after 8 hrs; type: ADME, organism-based; design: dose 30 mg/kg, route oral; conditions: in vivo
[17] = Plasma protein binding in Swiss albino mouse at 30 mg/kg, po; type: ADME, organism-based; design: dose 30 mg/kg, route oral; conditions: read-out: PPB (converted)
[18] = test system: Plasma; assay: Free plasma concentration in Swiss albino mouse at 30 mg/kg, po after 0.083 hr; type: ADME, organism-based; design: dose 30 mg/kg, route oral; conditions: in vivo
[19] = test system: Brain; assay: Drug level in Swiss albino mouse brain at 30 mg/kg, po after 4 hrs; type: ADME, organism-based; design: dose 30 mg/kg, route oral; conditions: in vivo; outline: as §1
[20] = test system: Brain; assay: Drug level in Swiss albino mouse brain at 30 mg/kg, po after 0.083 hr; type: ADME, organism-based; design: dose 30 mg/kg, route oral; conditions: in vivo
[21] = test system: Plasma; assay: Free plasma concentration in Swiss albino mouse at 30 mg/kg, po after 4 hrs; type: ADME, organism-based; design: dose 30 mg/kg, route oral; conditions: in vivo
[22] = Plasma concentration in Swiss albino mouse at 30 mg/kg, po after 8 hrs; type: ADME, organism-based; design: dose 30 mg/kg, route oral; outline: as §1
[23] = target: T1, Luciferin 4-monooxygenase (Luciola lateralis, UniProt Q01158); assay: Inhibition of fire fly luciferase; design: species or system Aquatica lateralis; conditions: read-out: IC50
T1 sequence (Q01158 whole entry): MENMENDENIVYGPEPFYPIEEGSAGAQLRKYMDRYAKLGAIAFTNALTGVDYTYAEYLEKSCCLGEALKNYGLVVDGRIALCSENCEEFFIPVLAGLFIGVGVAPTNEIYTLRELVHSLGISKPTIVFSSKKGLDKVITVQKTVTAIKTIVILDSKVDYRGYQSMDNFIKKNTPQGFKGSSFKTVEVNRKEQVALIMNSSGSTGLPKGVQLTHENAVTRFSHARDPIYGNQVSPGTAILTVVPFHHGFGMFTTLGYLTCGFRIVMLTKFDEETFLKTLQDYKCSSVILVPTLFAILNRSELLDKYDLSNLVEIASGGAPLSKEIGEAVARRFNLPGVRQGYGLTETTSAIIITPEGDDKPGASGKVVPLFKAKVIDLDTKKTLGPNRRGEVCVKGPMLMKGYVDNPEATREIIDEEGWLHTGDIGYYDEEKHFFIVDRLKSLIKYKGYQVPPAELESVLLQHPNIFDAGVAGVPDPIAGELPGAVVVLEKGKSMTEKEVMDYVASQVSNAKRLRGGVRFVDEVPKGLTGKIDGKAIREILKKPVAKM

[24] = Plasma concentration in Swiss albino mouse at 30 mg/kg, po after 0.083 hrs; type: ADME, organism-based; design: dose 30 mg/kg, route oral
[25] = Plasma concentration in Swiss albino mouse at 30 mg/kg, po after 1 hr; type: ADME, organism-based; design: dose 30 mg/kg, route oral; outline: as §1
[26] = test system: Brain; assay: Drug level in Swiss albino mouse brain at 30 mg/kg, po after 12 hrs; type: ADME, organism-based; design: dose 30 mg/kg, route oral; conditions: in vivo; outline: as §1
[27] = target: Survival motor neuron protein (Homo sapiens) (UniProt Q16637); assay: Activation of SMN in human fibroblast cells obtained from type 1 SMA patients assessed as protein punctuate bodies per 100 nuclei at 37 to 1000 nM relative to control; type: cell-based
[28] = test system: Plasma; assay: Cmax in plasma of Swiss albino mouse at 30 mg/kg, po; type: ADME, organism-based; design: dose 30 mg/kg, route oral; conditions: in vivo; outline: as §1
[29] = Plasma concentration in Swiss albino mouse at 30 mg/kg, po after 24 hrs; type: ADME, organism-based; design: dose 30 mg/kg, route oral; outline: as §1
[30] = test system: Brain; assay: AUC (infinity) in brain of Swiss albino mouse at 30 mg/kg, po; type: ADME, organism-based; design: time infinity, dose 30 mg/kg, route oral; conditions: in vivo; outline: as §1
[31] = Plasma concentration in Swiss albino mouse at 30 mg/kg, po after 4 hrs; type: ADME, organism-based; design: dose 30 mg/kg, route oral; outline: as §1
[32] = test system: Brain; assay: Drug level in Swiss albino mouse brain at 30 mg/kg, po after 24 hrs; type: ADME, organism-based; design: dose 30 mg/kg, route oral; conditions: in vivo; outline: as §1
[33] = test system: Plasma; assay: Free plasma concentration in Swiss albino mouse at 30 mg/kg, po after 0.5 hr; type: ADME, organism-based; design: dose 30 mg/kg, route oral; conditions: in vivo
[34] = test system: Brain; assay: Drug level in Swiss albino mouse brain at 30 mg/kg, po after 8 hrs; type: ADME, organism-based; design: dose 30 mg/kg, route oral; conditions: in vivo; outline: as §1
[35] = test system: Caco-2; assay: Apparent permeability from apical side to basolateral side of human Caco2 cells at 10 uM; type: ADME, cell-based; conditions: caco-2, 10 µM
[36] = Plasma concentration in Swiss albino mouse at 30 mg/kg, po after 2 hrs; type: ADME, organism-based; design: dose 30 mg/kg, route oral; outline: as §1
[37] = test system: Brain; assay: Tmax in brain of Swiss albino mouse at 30 mg/kg, po; type: ADME, organism-based; design: dose 30 mg/kg, route oral; conditions: in vivo; outline: as §1
[38] = test system: Plasma; assay: AUClast in plasma of Swiss albino mouse at 30 mg/kg, po; type: ADME, organism-based; design: time 0 - last, dose 30 mg/kg, route oral; conditions: in vivo; outline: as §1
[39] = test system: Brain; assay: AUClast in brain of Swiss albino mouse at 30 mg/kg, po; type: ADME, organism-based; design: time 0 - last, dose 30 mg/kg, route oral; conditions: in vivo; outline: as §1
[40] = test system: Liver; assay: Half-life in mouse liver microsome at 1 uM; type: ADME; conditions: microsomes
[41] = test system: Plasma; assay: AUC (infinity) in plasma of Swiss albino mouse at 30 mg/kg, po; type: ADME, organism-based; design: dose 30 mg/kg, route oral, time infinity; conditions: in vivo; outline: as §1
[42] = test system: Plasma; assay: Free plasma concentration in Swiss albino mouse at 30 mg/kg, po after 1 hr; type: ADME, organism-based; design: dose 30 mg/kg, route oral; conditions: in vivo
[43] = test system: Brain; assay: Half-life in brain of Swiss albino mouse at 30 mg/kg, po; type: ADME, organism-based; design: dose 30 mg/kg, route oral; conditions: in vivo; outline: as §1
[44] = test system: Brain; assay: Drug level in Swiss albino mouse brain at 30 mg/kg, po after 0.5 hr; type: ADME, organism-based; design: dose 30 mg/kg, route oral; conditions: in vivo; outline: as §1
[45] = test system: Brain; assay: Drug level in Swiss albino mouse brain at 30 mg/kg, po after 0.25 hr; type: ADME, organism-based; design: dose 30 mg/kg, route oral; conditions: in vivo; outline: as §1
[46] = test system: Plasma; assay: Free plasma concentration in Swiss albino mouse at 30 mg/kg, po after 24 hrs; type: ADME, organism-based; design: dose 30 mg/kg, route oral; conditions: in vivo

O=C(O)C1CCN(c2ncc(-c3ccc4c(c3)OCCCO4)s2)CC1
Tmax [1]: 4.98 min
Cp(f) [2]: 2.13 µM
concentration at 0.25 h [3]: 41.7 µM
Papp [4]: 44.1 ×10⁻⁶ cm/s
Kp [5]: 0.028
t1/2 [6]: 11.18 h
concentration at 12 h [7]: 4.57 µM
Cp(f) [8]: 0.23 µM
concentration at 0.5 h [9]: 41.1 µM
Drug uptake [10]: 0.43 µmol/kg
Cmax [11]: 1.23 µmol/kg
Activity [12]: 0.012 µM
Drug uptake [13]: 0.59 µmol/kg
Activity [14]: 325%
Cp(f) [15]: 0.85 µM
Cp(f) [16]: 0.64 µM
fraction unbound [17]: 0.051
Cp(f) [18]: 2.26 µM
Drug uptake [19]: 0.36 µmol/kg
Drug uptake [20]: 0.48 µmol/kg
Cp(f) [21]: 0.55 µM
concentration at 8 h [22]: 12.6 µM
IC50 [23]: 5 nM
concentration at 0.083 h [24]: 44.4 µM
concentration at 1 h [25]: 21 µM
Drug uptake [26]: 0.13 µmol/kg
Activity [27]: 80%
Cmax [28]: 44.4 µM
concentration at 24 h [29]: 4.36 µM
AUC [30]: 3115 ng·h/mL
concentration at 4 h [31]: 10.8 µM
Drug uptake [32]: 0.13 µmol/kg
Cp(f) [33]: 2.1 µM
Drug uptake [34]: 0.32 µmol/kg
Papp [35]: 33.8 ×10⁻⁶ cm/s
concentration at 2 h [36]: 16.6 µM
Tmax [37]: 0.25 h
AUClast [38]: 77768 ng·h/mL
AUClast [39]: 2167 ng·h/mL
t1/2 [40]: > 1 h
AUC [41]: 103094 ng·h/mL
Cp(f) [42]: 1.07 µM
t1/2 [43]: 13.69 h
Drug uptake [44]: 1.14 µmol/kg
Drug uptake [45]: 1.23 µmol/kg
Cp(f) [46]: 0.22 µM
